In assay [1] the test system is Enterococcus faecalis. The assay is described as follows: Antibacterial activity against vancomycin resistant Enterococcus faecalis 51575 assessed as inhibition of bacterial growth measured after 24 hrs. The format is functional.
Assay [2] relates to Enterococcus faecium. As to the kind of experiment: Antibacterial activity against Enterococcus faecium 35667 assessed as inhibition of bacterial growth measured after 24 hrs. It counts as functional.
Assay [3] deals with Enterococcus faecium. As to the kind of experiment: Antibacterial activity against vancomycin resistant Enterococcus faecium 700221 assessed as inhibition of bacterial growth measured after 24 hrs. The format is functional.
Assay [4] deals with Staphylococcus aureus. As to the kind of experiment: Antibacterial activity against Staphylococcus aureus 29213 assessed as inhibition of bacterial growth measured after 24 hrs. The format is functional.
Assay [5] concerns Staphylococcus aureus. The assay is described as follows: Antibacterial activity against Methicillin resistant Staphylococcus aureus 43300 assessed as inhibition of bacterial growth measured after 24 hrs. The format is functional.
Assay [6] can be described thus: Efflux ratio of MIC for Escherichia coli 25922 to MIC for Escherichia coli JW5503. The format is functional. A digest of the protocol:
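Ratio of the MIC against wild-type E. coli ATCC 25922 to the MIC against the tolC deletion mutant JW5503. Both MICs were read after 24 h, n = 3. Not determined when the MIC was >50 μM for both strains.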

In assay [7] the test system is Enterococcus faecalis. As to the kind of experiment: Antibacterial activity against Enterococcus faecalis 29212 assessed as inhibition of bacterial growth measured after 24 hrs. Particulars: Enterococcus faecalis, 29212, 24 h.
Assay [8] concerns Escherichia coli. As to the kind of experiment: Antibacterial activity against Escherichia coli JW5503 delta tolC mutant assessed as inhibition of bacterial growth measured after 24 hrs. Particulars: JW5503, 24 h.

Converted amounts (≈) assume the structure as drawn.

In the case of `CC(=O)NC[C@H]1CN(c2ccc(-c3ccc(COC(=O)c4ccc(B(O)O)cc4)cc3)c(F)c2)C(=O)O1`, the MIC (in general, the lowest concentration that inhibits growth of the organism) in assay [1] worked out at 0.39 µM (≈ 0.197 µg/mL); in assay [2], 0.78 µM (≈ 0.395 µg/mL); in assay [3], 0.39 µM (≈ 0.197 µg/mL); in assay [4] it was 0.78 µM (≈ 0.395 µg/mL); in assay [5] it was 0.78 µM (≈ 0.395 µg/mL); in assay [7] it was 0.78 µM (≈ 0.395 µg/mL). The MIC in assay [8] was found to be 3.13 µM (≈ 1.58 µg/mL). For the same molecule, the Ratio in assay [6] is greater than 16.
As for `CC(=O)NC[C@H]1CN(c2ccc(-c3ccc(CNC(=O)c4ccc(B(O)O)cc4)cc3)c(F)c2)C(=O)O1`, the MIC was determined as 0.39 µM (≈ 0.197 µg/mL) in assay [1]; 0.39 µM (≈ 0.197 µg/mL) in assay [2]; 0.39 µM (≈ 0.197 µg/mL) in assay [3]; 0.78 µM (≈ 0.394 µg/mL) in assay [4]; 0.78 µM (≈ 0.394 µg/mL) in assay [5]; 0.39 µM (≈ 0.197 µg/mL) in assay [7]. In addition, the minimum inhibitory concentration (MIC) in assay [8] worked out at 0.78 µM (≈ 0.394 µg/mL). For the same molecule, the Ratio in assay [6] was greater than 64.
For `CC(=O)NC[C@H]1CN(c2ccc(-c3ccc(O)cc3)c(F)c2)C(=O)O1`, the MIC in assay [1] came to 0.39 µM (≈ 0.134 µg/mL); in assay [2], 0.78 µM (≈ 0.269 µg/mL); in assay [3] it was 0.39 µM (≈ 0.134 µg/mL); in assay [4] it was 0.78 µM (≈ 0.269 µg/mL); in assay [5], 0.78 µM (≈ 0.269 µg/mL); in assay [7], 0.39 µM (≈ 0.134 µg/mL). Also, in assay [8], the MIC stood at 1.56 µM (≈ 0.537 µg/mL). Further, the Ratio in assay [6] was greater than 32.
As to `CC(=O)NC[C@H]1CN(c2ccc(-c3ccc(CNC(=O)c4cccc(B(O)O)c4)cc3)c(F)c2)C(=O)O1`, the MIC in assay [1] was 0.39 µM (≈ 0.197 µg/mL); in assay [2] it was 0.78 µM (≈ 0.394 µg/mL); in assay [3] it was 0.78 µM (≈ 0.394 µg/mL); in assay [4], 0.78 µM (≈ 0.394 µg/mL); in assay [5] it was 0.78 µM (≈ 0.394 µg/mL); in assay [7], 0.39 µM (≈ 0.197 µg/mL). For the same molecule, in assay [8], the MIC is 0.78 µM (≈ 0.394 µg/mL). In addition, the Ratio in assay [6] is greater than 64.
`O=C(O)c1ccc(B(O)O)cc1`: the MIC in assay [1], in assay [2], in assay [3], in assay [4], in assay [5] and in assay [7] was greater than 50 µM in each case. In assay [8], the MIC was greater than 50 µM.
Consider `CC(=O)NCC1CN(c2ccc(-c3ccc(COC(=O)c4ccc(B(O)O)cc4)cc3)c(F)c2)C(=O)O1` (stereo not drawn), for which the MIC in assay [1] came out at 1.56 µM (≈ 0.79 µg/mL); in assay [2], 3.23 µM (≈ 1.64 µg/mL); in assay [3], 1.56 µM (≈ 0.79 µg/mL); in assay [4] it was 3.13 µM (≈ 1.58 µg/mL); in assay [5] it was 1.56 µM (≈ 0.79 µg/mL); in assay [7] it was 3.13 µM (≈ 1.58 µg/mL). In addition, the MIC in assay [8] amounted to 6.25 µM (≈ 3.16 µg/mL). Further, the Ratio in assay [6] was greater than 8.
In the case of `CC(=O)NC[C@H]1CN(c2ccc(-c3ccc(CN)cc3)c(F)c2)C(=O)O1`, the MIC in assay [1] worked out at 1.56 µM (≈ 0.558 µg/mL); in assay [2], 0.78 µM (≈ 0.279 µg/mL); in assay [3] it was 1.56 µM (≈ 0.558 µg/mL); in assay [4], 3.13 µM (≈ 1.12 µg/mL); in assay [5], 3.13 µM (≈ 1.12 µg/mL); in assay [7], 1.56 µM (≈ 0.558 µg/mL). Moreover, the MIC in assay [8] turned out to be 6.25 µM (≈ 2.23 µg/mL). In assay [6], the Ratio was greater than 8.
On to `CC(=O)NCC1CN(c2ccc(-c3ccc(COC(=O)c4ccc(B(O)O)c(F)c4)cc3)c(F)c2)C(=O)O1` (stereo not drawn), for which the minimum inhibitory concentration (MIC) in assay [1] came out at 0.78 µM (≈ 0.409 µg/mL); in assay [2], 1.56 µM (≈ 0.818 µg/mL); in assay [3], 1.56 µM (≈ 0.818 µg/mL); in assay [4], 1.56 µM (≈ 0.818 µg/mL); in assay [5], 1.56 µM (≈ 0.818 µg/mL); in assay [7] it was 1.56 µM (≈ 0.818 µg/mL). Besides, the MIC in assay [8] came out at 12.5 µM (≈ 6.55 µg/mL). The Ratio in assay [6] is greater than 4.
For the molecule `CC(=O)NC[C@H]1CN(c2ccc(-c3ccc(OC(=O)c4ccc(B(O)O)cc4)cc3)c(F)c2)C(=O)O1`, the MIC in assay [1], in assay [2], in assay [3], in assay [4], in assay [5] and in assay [7] was greater than 50 µM throughout. Further, the MIC in assay [8] is greater than 50 µM.
For `CC(=O)NC[C@H]1CN(c2ccc(-c3cccc(COC(=O)c4ccc(B(O)O)cc4)c3)c(F)c2)C(=O)O1`, the MIC in assay [1] came out at 0.39 µM (≈ 0.197 µg/mL); in assay [2] it was 0.78 µM (≈ 0.395 µg/mL); in assay [3] it was 0.78 µM (≈ 0.395 µg/mL); in assay [4], 0.78 µM (≈ 0.395 µg/mL); in assay [5], 0.78 µM (≈ 0.395 µg/mL); in assay [7], 0.78 µM (≈ 0.395 µg/mL). Moreover, in assay [8], the MIC was 3.13 µM (≈ 1.58 µg/mL). For the same molecule, in assay [6], the Ratio is greater than 16.
Take `CC(=O)NCC1CN(c2ccc(-c3ccc(COC(=O)c4ccc(B(O)O)c(Cl)c4)cc3)c(F)c2)C(=O)O1` (stereo not drawn): the MIC in assay [1], in assay [2], in assay [3], in assay [4], in assay [5] and in assay [7] was 1.56 µM (≈ 0.844 µg/mL) each time. Further, the MIC in assay [8] stood at 25 µM (≈ 13.5 µg/mL). The Ratio in assay [6] is greater than 2.
As to `CC(=O)NC[C@H]1CN(c2ccc(N3CCOCC3)c(F)c2)C(=O)O1` [LINEZOLID], the MIC in assay [1] amounted to 6.25 µM (≈ 2.11 µg/mL); in assay [2] it was 12.5 µM (≈ 4.22 µg/mL); in assay [3], 6.25 µM (≈ 2.11 µg/mL); in assay [4] it was 6.25 µM (≈ 2.11 µg/mL); in assay [5] it was 6.25 µM (≈ 2.11 µg/mL); in assay [7], 6.25 µM (≈ 2.11 µg/mL). Besides, the MIC in assay [8] is 75 µM (≈ 25.3 µg/mL). Moreover, the Ratio in assay [6] is greater than 1.
As for `CC(=O)NC[C@H]1CN(c2ccc(-c3ccc(COC(=O)c4cccc(B(O)O)c4)cc3)c(F)c2)C(=O)O1`, the MIC in assay [1] was 0.78 µM (≈ 0.395 µg/mL); in assay [2], greater than 50 µM; in assay [3], greater than 50 µM; in assay [4] it was 1.56 µM (≈ 0.79 µg/mL); in assay [5] it was 0.78 µM (≈ 0.395 µg/mL); in assay [7] it was greater than 50 µM. Moreover, the MIC in assay [8] came to 3.13 µM (≈ 1.58 µg/mL). The Ratio in assay [6] was greater than 16.
With `CC(=O)NC[C@H]1CN(c2ccc(-c3cccc(CO)c3)c(F)c2)C(=O)O1`, the MIC came out at 3.13 µM (≈ 1.12 µg/mL) in assay [1]; 1.56 µM (≈ 0.559 µg/mL) in assay [2]; 1.56 µM (≈ 0.559 µg/mL) in assay [3]; 3.13 µM (≈ 1.12 µg/mL) in assay [4]; 1.56 µM (≈ 0.559 µg/mL) in assay [5]; 1.56 µM (≈ 0.559 µg/mL) in assay [7]. Moreover, in assay [8], the minimum inhibitory concentration (MIC) is 3.13 µM (≈ 1.12 µg/mL). Moreover, in assay [6], the Ratio was greater than 16.
As to `CC(=O)NCC1CN(c2ccc(-c3ccc(COC(=O)c4ccc(B(O)O)cc4Cl)cc3)c(F)c2)C(=O)O1` (stereo not drawn), the MIC in assay [1], in assay [2], in assay [3], in assay [4], in assay [5] and in assay [7] was 3.13 µM (≈ 1.69 µg/mL) in each case. In assay [8], the MIC was found to be 25 µM (≈ 13.5 µg/mL). Moreover, the Ratio in assay [6] was greater than 2.
On to `CC(=O)NCC1CN(c2ccc(-c3ccc(COC(=O)c4ccc(B(O)O)cc4F)cc3)c(F)c2)C(=O)O1` (stereo not drawn), for which the MIC in assay [1], in assay [2], in assay [3], in assay [4], in assay [5] and in assay [7] was 1.56 µM (≈ 0.818 µg/mL) each time. In addition, in assay [8], the MIC came out at 25 µM (≈ 13.1 µg/mL). The Ratio in assay [6] was greater than 2.
Turning to `CC(=O)NC[C@H]1CN(c2ccc(-c3ccc(CO)cc3)c(F)c2)C(=O)O1`, the MIC in assay [1] stood at 0.78 µM (≈ 0.28 µg/mL); in assay [2], 0.78 µM (≈ 0.28 µg/mL); in assay [3], 0.78 µM (≈ 0.28 µg/mL); in assay [4], 1.56 µM (≈ 0.559 µg/mL); in assay [5], 0.78 µM (≈ 0.28 µg/mL); in assay [7] it was 0.78 µM (≈ 0.28 µg/mL). Further, in assay [8], the MIC was 1.56 µM (≈ 0.559 µg/mL). Further, the Ratio in assay [6] is greater than 32.
Take `CC(=O)NCC1CN(c2ccc(-c3ccc(COC(=O)c4ccccc4)cc3)c(F)c2)C(=O)O1` (stereo not drawn): the MIC in assay [1] is 3.13 µM (≈ 1.45 µg/mL); in assay [2] it was 6.25 µM (≈ 2.89 µg/mL); in assay [3] it was 3.13 µM (≈ 1.45 µg/mL); in assay [4], 3.13 µM (≈ 1.45 µg/mL); in assay [5] it was 3.13 µM (≈ 1.45 µg/mL); in assay [7], 3.13 µM (≈ 1.45 µg/mL). For the same molecule, in assay [8], the minimal inhibitory concentration (MIC) was greater than 50 µM.
As for `O=C(O)c1cn(C2CC2)c2cc(N3CCNCC3)c(F)cc2c1=O` [CIPROFLOXACIN], the values for the MIC in assay [1] and in assay [4] were 3 µM (≈ 0.994 µg/mL) and 1.5 µM (≈ 0.497 µg/mL), respectively.

The values above are taken from ChEMBL document CHEMBL4818993, “Installation of an aryl boronic acid function into the external section of N-aryl-oxazolidinones: Synthesis and antimicrobial evaluation” (2021).
